Shown is part of a subset that was picked to be rich in hits.
A1 apoptosis 2: A1 inhibitors via caspase activation, primary screen, cell-based, luminescence, HTS, two replicates; 24,000 tested, under 10 active; MEF A1-2A-BIM cells, caspase-Glo luminescence, 3 h; percent of clofoctol response, DMSO zero; AID 2465, 2010; caspase activation, % (test concentration not listed); in the data active = caspase activation above about 5.9%; inconclusive = no clear call, values can overlap the other calls; inactive = below about 2.2%
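Test system – A1-2A-BIM-expressing MEF cells · Input – 2500 cells/well · Medium – RPMI-1640 growth medium with 10% FBS · Compound dosing – 50 nL pinned compound · Timing – 3 h compound exposure at 37 °C · Technique – Caspase-Glo luminescence (DEVD substrate) · Evaluation – Caspase-3/7 activity from luminescence increase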
T cruzi intra: inhibitors of intracellular Trypanosoma cruzi, primary screen, cell-based, plate reader, single point, set 2 | intracellular Trypanosoma cruzi in host cells | activity score (inhibition), % at 5.01 µM | hit rate 4.9% among 22,000 | AID 651903, 2012; in the data active = activity score above about 55%; inconclusive = no clear call, values can overlap the other calls;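 also: parasites and compound incubated about four days before reading; 0% = median of neutral control wells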
INS-1E ATP HTS: protection of INS-1E cells from cytokine death, primary screen, ATP luminescence, single point. INS-1E cytokine-induced death, 48 h; normalised: neutral wells 0, positive control 100. protection from cytokine-induced ATP loss, % at 10 µM. hit rate 0.1% among 20,000;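 active = mean replicate protection from cytokine-induced ATP loss at least 50% and at least 75% of replicates each reaching 50%; inconclusive = meets only one of the two criteria, mean or replicate share; inactive = fails both the mean and replicate share criteria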
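Assay system – rat INS-1E insulinoma cell line · Quantity – 8000 cells per well · Buffer or medium – RPMI without phenol red, 5% FBS · Schedule – 48 h co-treatment, 10 min post-lysis read · Technique – luminescent ATP assay (CellTiter-Glo)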
Active calls of the source: *; ? = inconclusive; . = no result given.

SMILES	A1 apoptosis 2	T cruzi intra	INS-1E ATP HTS
C[C@H](CO)N1C[C@H](C)[C@@H](CN(C)CC2CCCCC2)Oc2c(NC(=O)NC3CCCCC3)cccc2C1=O	.	23	-13
C[C@H](CO)N1C[C@H](C)[C@H](CN(C)C(=O)Nc2ccc(C(F)(F)F)cc2)Oc2c(NC(=O)c3ccc(-c4nccs4)cc3)cccc2C1=O	.	?	-55
Cc1ccc(S(=O)(=O)Nc2ccc3c(c2)C(=O)N([C@H](C)CO)C[C@H](C)[C@@H](CN(C)C(=O)Nc2ccc(C(F)(F)F)cc2)OCCCC[C@@H](C)O3)cc1	0	75*	-16
COc1ccc(S(=O)(=O)Nc2ccc3c(c2)C(=O)N([C@@H](C)CO)C[C@H](C)[C@@H](CN(C)C(=O)Nc2ccc(C(F)(F)F)cc2)OCCCC[C@@H](C)O3)cc1	-1	.	.
CC(C)NC(=O)Nc1ccc2c(c1)C(=O)N([C@H](C)CO)C[C@H](C)[C@@H](CN(C)S(=O)(=O)c1ccc(Cl)cc1)OCCCC[C@H](C)O2	-2	.	.
C[C@H]1CN([C@@H](C)CO)C(=O)c2cccc(NC(=O)c3ccncc3)c2O[C@@H]1CN(C)CC1CCCCC1	0	86*	-16
COc1ccc(NC(=O)Nc2ccc3c(c2)C(=O)N([C@H](C)CO)C[C@H](C)[C@@H](CN(C)C(=O)c2ccccc2)OCCCC[C@@H](C)O3)cc1	0	11	0
C[C@@H]1CN([C@H](C)CO)C(=O)Cc2cc(NC(=O)Nc3ccccc3)ccc2O[C@@H]1CN(C)Cc1ccc(C(=O)Nc2ccccc2N)cc1	-1	64*	0
C[C@@H]1CN([C@@H](C)CO)C(=O)c2cccc(NC(=O)c3nc4ccccc4s3)c2O[C@H]1CN(C)Cc1ccc2c(c1)OCO2	-1	61*	-25
C[C@@H]1CN([C@H](C)CO)C(=O)Cc2cc(NC(=O)Nc3ccc(C(F)(F)F)cc3)ccc2O[C@@H]1CN(C)Cc1ccncc1	0	65*	2
C[C@H](CO)N1C[C@H](C)[C@@H](CN(C)C(=O)Nc2cccc3ccccc23)Oc2c(NC(=O)Nc3ccc(C(F)(F)F)cc3)cccc2C1=O	.	61*	-8
COc1ccc(CN(C)C[C@@H]2Oc3ccc(NS(=O)(=O)c4c(C)noc4C)cc3CC(=O)N([C@H](C)CO)C[C@@H]2C)cc1	0	7	-5
